# Screens deposited in PubChem by several laboratories.
# Rows were chosen to be rich in hits. Some 5.5% of all compounds tested hit in one or more screens of this group.
# PostGolgi yeast: growth inhibition of a yeast mutant, post-Golgi transport screen. inhibition, % at 10 µM. post-Golgi transport phenotypic cell assay. 98,000 compounds, 0.9% hits;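 also: yeast cells grown in 1536-well plates; yeast grown about 18 h at 30C before absorbance read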
# PostGolgi ctrl: inhibits growth of the yeast control strain; efflux-deficient yeast background strain, growth absorbance A615, 16 h; inhibition, % at 10 µM; 98,000 compounds, 5% hits; AID 738
# PLAP act: activates human placental alkaline phosphatase; activation fold at 20 µM; purified PLAP enzyme, luminescent substrate read-out; active compounds read high; 96,000 compounds, 1.2% hits; P05187; in the data active = activation fold above about 2
# HePTP inhibitor: blocks human HePTP tyrosine phosphatase | P35236 | recombinant HePTP phosphatase activity, OD absorbance | inhibition, % at 20 µM | 110,000 compounds, 0.64% hits; in the data active = inhibition above about 50%;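 also: plate controls were vehicle for no effect and reference inhibitor for full effect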
# Target sequence (P35236 whole entry, looked up): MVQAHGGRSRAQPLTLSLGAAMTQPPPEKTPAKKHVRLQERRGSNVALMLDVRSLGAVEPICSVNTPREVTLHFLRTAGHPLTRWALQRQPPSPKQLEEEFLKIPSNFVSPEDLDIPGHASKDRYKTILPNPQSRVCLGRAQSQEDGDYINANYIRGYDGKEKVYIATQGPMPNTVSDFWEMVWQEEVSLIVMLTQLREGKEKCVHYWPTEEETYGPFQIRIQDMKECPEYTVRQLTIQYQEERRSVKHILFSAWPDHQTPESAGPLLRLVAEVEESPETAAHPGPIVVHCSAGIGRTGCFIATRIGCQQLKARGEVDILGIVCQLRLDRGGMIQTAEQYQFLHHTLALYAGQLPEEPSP
# Ecoli WT expand: blocks growth of wild type E. coli BW25113 | OD600 absorbance | growth inhibition, % at 100 µM | 98,000 compounds, 0.15% hits | AID 710;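 active = growth inhibition above about 50% at one test dose, limit read from the data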;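 also: growth measured after 20 h incubation at 37 °C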
# tolC growth inh: blocks growth of E. coli BW25113 tolC mutant; AID 573; OD615; 65,000 compounds, 2.2% hits; growth inhibition, % at 10 µM (by protocol);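 active = growth inhibition at or above a cutoff equal to the mean over every tested compound plus 3 SD, cut at about 60% in these data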;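 also: growth measured after 20 h incubation at 37 °C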
#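 test system = E. coli BW25113 ΔtolC::kan bacteria | medium = LB with kanamycin 50 µg/mL | signal = OD at 615 nm | schedule = 37 °C, 20 h exposure | evaluation = % inhibition of E. coli growth | compound dosing = one dose of 10 µM final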
# * marks the source's active call; other numbers are inactive results; . = no result shown. Rule as the data show it, unless noted: active = inhibition above about 30%; inactive = the rest.
SMILES,PostGolgi yeast,PostGolgi ctrl,PLAP act,HePTP inhibitor,Ecoli WT expand,tolC growth inh
O=C(Nc1cccc(F)c1)c1cc(S(=O)(=O)N2CCCCC2)ccc1Cl,.,.,.,9,.,.
CC(C)COc1ccc(C(=O)N/C(=C/c2ccc3c(c2)OCO3)C(N)=O)cc1,.,.,.,10,.,.
COC(=O)C1=C(C)N(CC2CCCO2)C(=O)/C1=C\c1ccccc1OC (stereo unspecified),.,.,.,-16,.,.
O=C1S/C(=C\c2ccc([N+](=O)[O-])cc2)C(=O)N1Cc1ccccc1,.,.,.,-4,.,.
Cc1[nH]nc2c1C(=O)CC(C)(C)C2,2,5,1.1,8,-1,4
CCOC(=O)COc1cc2c(C(=O)OCC)c(C)oc2cc1Br,2,15,0.9,-2,-2,4
O=c1c(C=NCc2ccco2)c(-c2ccccc2)[nH]n1-c1nc2ccccc2s1,.,.,.,-17,.,.
COC(=O)C1CSC(C(=O)OC)N1C(=O)Nc1c(C)cccc1C (stereo unspecified),-5,38*,1,.,3,.
O=C(NCCCN1CCCC1=O)c1cccc(C(F)(F)F)c1,-5,35*,1.2,10,0,-3
COC(=O)COc1ccc(/C=C2\C(=O)NC(=O)N(c3ccc(Br)cc3)C2=O)cc1OC,.,.,.,7,.,.
Cc1ccccc1-c1nc2cc(NC(=S)NC(=O)c3ccc(Cl)cc3)ccc2o1,.,.,.,-3,.,.
[N-]=[N+]=CC(=O)CC(c1ccccc1)N1C(=O)c2ccccc2C1=O (stereo unspecified),-3,2,2*,11,0,-14
COc1ccccc1-c1nnc(SCc2nc3ccccc3s2)n1C,0,6,1,.,2,.
COc1cc(/C=C2/C(C)=C(C#N)c3nc(N)c(C#N)c(C)c32)ccc1O,.,.,.,-15,.,.
Brc1cc(Br)c2nc(-c3cccs3)ccc2c1,-7,13,0.6,.,-13,.
O=C(c1cccc(F)c1)N1CCN(c2ccc(F)cc2)CC1,.,.,.,6,.,.
CCC(SC1=NCCS1)C(=O)N1c2ccccc2Sc2ccccc21 (stereo unspecified),.,.,.,-10,.,.
CCNC(=O)n1nccc1C(C)Oc1cccc(C(F)(F)F)c1 (stereo unspecified),-5,35*,1,.,8,.
COc1ccc(-c2nc3n(n2)C(=O)CC(c2ccco2)S3)cc1 (stereo unspecified),4,41*,.,5,-6,12
CC1=CC(c2ccc(Cl)cc2)n2nc(NC(=O)c3ccccc3)nc2N1 (stereo unspecified),0,-3,2.3*,.,4,.
COc1ccc(-c2[nH]ncc2-c2cnn(-c3ccccc3)c2)c(O)c1,17,15,2*,1,1,93*
CCOc1ccc(C(=O)Nc2sc3c(c2C(N)=O)CCCC3)cc1,.,.,.,-1,.,.
COc1ccc(OC)c(S(=O)(=O)n2cnc3cc(C)c(C)cc32)c1,5,30*,1.4,7,0,94*
Cc1ccc(NC(=O)C2CCCN2S(=O)(=O)c2ccc(C)cc2)cc1 (stereo unspecified),.,.,.,6,.,.
CC(C)(C)c1ccc(S(=O)(=O)Nc2cccnc2)cc1,-3,30*,1.1,.,-6,.
SMILES,PostGolgi yeast,PostGolgi ctrl,PLAP act,HePTP inhibitor,Ecoli WT expand,tolC growth inh
O=[N+]([O-])c1cccc2c1NC(c1ccccc1F)C1CC=CC21 (stereo unspecified),.,.,.,-1,.,.
Cc1ccc(S(=O)(=O)Nc2cc(C(=O)O)cc(C(=O)O)c2)cc1,.,.,.,-7,.,.
COc1cccc(C(=O)Nc2nnc(-c3ccc(Cl)cc3)o2)c1,.,.,.,3,.,100*
COC(=O)CCN(C(C)=O)c1ccc(N)cc1,-7,40*,1.2,10,-8,-18
CCNC(=S)NNC(=O)c1cc(CC(C)C)nc2ccccc12,-5,6,2.3*,.,3,.
CCCC(=O)Nc1ccc(NC(=O)c2cc(Br)ccc2Cl)cc1,.,.,.,2,.,.
CCOC(=O)C1=Nc2ccccc2C1=[N+]=[N-],106*,101*,0.9,6,100*,8
COc1ccccc1NC(=O)CSc1nc(C)cc(C)n1,.,.,.,-13,.,.
CC(C)n1c2ccccc2c2nc3ccccc3nc21,1,46*,0.9,-6,-2,100*
COC(=O)C1=NN(C(=O)c2cccc(Br)c2)C(O)(c2ccc(Cl)cc2)C1 (stereo unspecified),.,.,.,-10,.,.
O=C(Nc1cccc(Cl)c1)Nc1ccc2c(c1)OCCO2,.,.,.,6,.,.
CC(=O)c1c(C)n(-c2ccccc2)c2ccc(O)cc12,-8,7,0.9,7,-2,20
CCOC(=O)c1c(NC(=O)CSc2n[nH]c(N)n2)sc(CC)c1C,4,-5,2.2*,6,3,23
O=C1c2ccccc2C(=O)N1CCCc1nc(-c2cccnc2)no1,-11,-6,1,11,8,1
Cn1c(-c2c(N)n(CCc3ccccc3)c3nc4ccccc4nc23)nc2ccccc21,88*,78*,2.1*,.,-21,.
Cc1ccc(S(=O)(=O)N2CCN(C3CCC(c4ccccc4)CC3)CC2)cc1 (stereo unspecified),89*,96*,1.3,.,-6,.
CCOC(=O)c1nn(-c2ccc(Br)cc2)cc1C(=O)c1cccc2ccccc12,2,31*,1,.,-3,.
COc1cccc(N2CCN(c3c(C#N)c(C(F)(F)F)nn3C)CC2)c1,1,51*,1.3,.,-2,.
O=C(CSc1nnc(-c2cccc(F)c2)n1-c1ccccc1)NCc1ccccc1,.,.,.,6,.,.
OCCCNc1nc2ccccc2n1Cc1ccccc1,.,.,.,6,.,.
O=c1c2ccccc2n(Cc2ccc(Cl)cc2)c(=O)n1Cc1ccco1,-2,75*,.,1,-7,12
Cc1c(C(=O)NC2CCSC2=O)cccc1[N+](=O)[O-] (stereo unspecified),.,.,.,55*,.,.
CCOc1ccc(NC(=O)c2cccc3c2C(=O)N(CCOC)C3)cc1,3,31*,0.8,.,-10,.
O=C(CSc1nc2ccccc2[nH]1)Nc1cc(C(F)(F)F)ccc1N1CCOCC1,21,24,1.3,3,-7,100*
O=C(/C=C/c1ccco1)Nc1ccccc1[N+](=O)[O-],.,.,.,84*,.,.
SMILES,PostGolgi yeast,PostGolgi ctrl,PLAP act,HePTP inhibitor,Ecoli WT expand,tolC growth inh
CCSc1nnc(NC(=O)c2cc(C)on2)s1,1,33*,0.9,-5,22,10
COC1CCCCC1Nc1cccc(SC)c1 (stereo unspecified),-6,35*,0.8,15,1,16
O=C(N/N=C\c1cc(Br)cc(I)c1O)c1ccc([N+](=O)[O-])cc1,.,.,.,-3,.,.
CCOC(=O)c1cnc(Nc2nc3ccccc3o2)nc1C,0,-3,2.8*,.,-2,.
Cc1cc(C)nc(NC(=O)C2C3C=CC(C3)C2C(=O)O)c1 (stereo unspecified),.,.,.,7,.,.
COC(=O)C1C(c2ccccc2)N(c2ccccc2)OC1(C)O (stereo unspecified),.,.,.,4,.,.
Cc1ccc(S(=O)(=O)Nc2ccccc2C(O)C[N+](=O)[O-])cc1 (stereo unspecified),.,.,.,4,.,.
CC(C)(C)NC(=O)C(c1ccco1)N(C(=O)Cn1nnc(-c2ccc(F)cc2)n1)c1ccccc1 (stereo unspecified),.,.,.,2,.,.
Cc1ccc(NC(=O)NNC(=O)C2CC(c3cccnc3)=NO2)cc1 (stereo unspecified),-3,11,2*,.,-1,.
CCOC(=O)C1=C(C)N=c2s/c(=C\c3ccc(OC)cc3)c(=O)n2C1/C=C/c1ccccc1 (stereo unspecified),.,.,.,-19,.,.
O=C(c1ccc(Cl)c(Cl)c1)N1CCN(c2cccc(Cl)c2)CC1,.,.,.,-10,.,.
